Measurements collected from several papers.
Compare with care: the assays were run in different laboratories.
Read-out: cell growth or viability

SMILES	cell line	method	tested at	time	endpoint	value
COc1cccc(Oc2ccccc2NC(=O)CNC(=O)c2cccc3ccccc23)c1	SR	SRB		48 h	GI50	0.115 µM
O=C1Nc2ccc(Cl)cc2/C1=N/NC(=O)c1cc2ccccc2[nH]1	ZR75		30 µM		inhibition	53.9%
CNC(=O)c1cc(Oc2ccc(NC(=O)Nc3ccc(Cl)c(C(F)(F)F)c3)cc2)ccn1	WM 266-4	MTT	6.3 µM	48 h	viability	50.7%
CN1CCN(c2ccc(C(=O)Nc3n[nH]c4ccc(Cc5cc(F)cc(F)c5)cc34)c(NC3CCOCC3)c2)CC1	KM12	ATP luminescence		72 h	IC50	23.6 µM
Cc1ccc(C(CS(=O)(=O)c2ccccc2)=NNC2=NC(=O)C(=NNc3ccccc3)S2)cc1	WM 266-4	MTT	100 µM	48 h	viability	35.7%
O=C(Nc1ccc(C(F)(F)F)cc1)Nc1cccc(C(=O)Nc2ccc3[nH]ncc3c2)c1	KM12	ATP luminescence		72 h	IC50	33.5 µM
COc1ccc2c(c1)C(=NNc1ncnc3cc(OC)c(OC)cc13)C(=O)N2	ZR75		10 µM		inhibition	32%
O=C(Cc1ccc(C(F)(F)F)cc1)Nc1cccc(C(=O)Nc2ccc3[nH]ncc3c2)c1	KM12	ATP luminescence		72 h	IC50	48.4 µM
COc1ccc(-c2nc(NN=C3C(=O)Nc4ccc(Br)cc43)c3ccccc3n2)cc1OC	ZR75		10 µM		inhibition	78.8%
S=C([S][Au-][P+](CCCCCC[P+]([Au-][S]C(=S)n1cccn1)(c1ccccc1)c1ccccc1)(c1ccccc1)c1ccccc1)n1cccn1	KM12				GI50	0.434 µM
NC(=S)NN=C(CS(=O)(=O)c1ccccc1)c1ccc(F)cc1	WM 266-4	MTT	0.4 µM	48 h	viability	58%
COc1cc2ncnc(NN=C3C(=O)Nc4ccccc43)c2cc1OC	ZR75		30 µM		inhibition	50.4%
Cn1cc(-c2cc(N3CCCCS3(=O)=O)ccc2Oc2ccc(F)cc2F)c2c(F)c[nH]c2c1=O	MOLM-14	CCK-8		72 h	GI50	0.0081 µM
COc1ccc2c(c1)C(=NNc1nc(-c3ccc(OC)c(OC)c3)nc3ccccc13)C(=O)N2	ZR75		30 µM		inhibition	23.1%
O=C(N/N=C1\C(=O)N(c2ccccc2)c2ccccc21)c1cc2ccccc2[nH]1	ZR75		30 µM		inhibition	92.2%
Cc1ccc(C(CS(=O)(=O)c2ccccc2)=NN=C2N=C(c3ccc(Br)cc3)CS2)cc1	WM 266-4	MTT	0.4 µM	48 h	viability	63.8%
CN1C(=O)/C(=N\NC(=O)c2cc3ccccc3[nH]2)c2cc(F)ccc21	ZR75		30 µM		inhibition	78.8%
C=CC(=O)N1CCC[C@@H](n2nc(-c3ccc(Oc4ccccc4)cc3)c3c(N)ncnc32)C1	JeKo-1	ATP luminescence		72 h	GI50	20.1 µM
O=C1Nc2ccc(F)cc2/C1=N/NC(=O)c1cc2ccccc2[nH]1	ZR75		30 µM		inhibition	40%
Cc1ccc2c(c1)C(=NNc1nc3ccccc3n(C)c1=O)C(=O)N2	ZR75		30 µM		inhibition	71%
CCN(CC)CCNC(=O)c1c(C)[nH]c(/C=C2\C(=O)Nc3ccc(F)cc32)c1C	ZR75		30 µM		inhibition	90.7%
Cn1c(=O)c(NN=C2C(=O)Nc3ccc(Cl)cc32)nc2ccccc21	ZR75		30 µM		inhibition	29.8%
Cc1ccc(C(CS(=O)(=O)c2ccccc2)=NNc2nc(-c3ccc(OCCCCOc4ccc(-c5csc(NN=C(CS(=O)(=O)c6ccccc6)c6ccc(C)cc6)n5)cc4)cc3)cs2)cc1	WM 266-4	MTT	25 µM	48 h	viability	48.8%
Cn1c(=O)c(NN=C2C(=O)Nc3ccccc32)nc2ccccc21	ZR75		30 µM		inhibition	52.1%
O=C1Nc2ccccc2/C1=N/NC(=O)c1cc2ccccc2[nH]1	ZR75		30 µM		inhibition	57.7%
CC(C)(C)c1nc(-c2cccc(NS(=O)(=O)c3c(F)cccc3F)c2F)c(-c2ccnc(N)n2)s1	WM 266-4	MTT	25 µM	48 h	viability	47.7%
